Results published in ChEMBL document CHEMBL2321728, “Vectorization efforts to increase Gram-negative intracellular drug concentration: a case study on HldE-K inhibitors” (J Med Chem, 2013).
pIC50: −log10 of the molar value. Activity calls are given as the source filed them. No cut-off for these calls is given here.

Legend:
Escherichia coli [1] = experiment: Antimicrobial activity against acrAB, tolC-deficient Escherichia coli str. K-12 substr. MG1655 measured after overnight incubation by serial dilution method in presence of erythromycin in iron depleted medium; assay type: functional
Outline: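 MIC in M9 medium supplemented with D-glucose, thiamine, casein and apotransferrin (M9S), which is the iron-depleted medium. Erythromycin at 0.13 μg/mL. Inoculum 5 × 10^5 CFU/mL. Compound serial dilutions in 2% DMSO, overnight at 35 °C, visual read-out.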

Escherichia coli [2] = experiment: Antimicrobial activity against wild type Escherichia coli K1 measured after overnight incubation by serial dilution method in presence of erythromycin; assay type: functional
[3] = Inhibition of Escherichia coli HldE-kinase preincubated for 30 mins prior to substrate addition measured after 30 mins by luminescence assay
Outline: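 E. coli HldE (3 nM) preincubated with inhibitor for 30 min at room temperature in pH 7.5 Hepes buffer with MnCl2, KCl, Triton X-100, DTT and MBP. Reaction started with 0.2 μM β-heptose 7-phosphate and 0.2 μM ATP, run 30 min at room temperature. Remaining ATP measured by luciferase/luciferin luminescence. IC50 from 6–10 concentrations fitted to a Langmuir model.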

Escherichia coli [4] = experiment: Antimicrobial activity against acrAB, tolC-deficient Escherichia coli str. K-12 substr. MG1655 measured after overnight incubation by serial dilution method in presence of erythromycin; assay type: functional
Escherichia coli [5] = experiment: Antimicrobial activity against tolC-deficient Escherichia coli K1 assessed as inhibition of LPS biosynthesis at 32 ug/ml after 5 hrs by SDS-PAGE analysis; assay type: functional, organism-based
Outline: (§1)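 LB-grown exponential cells (OD about 0.15) diluted to 5 × 10^5 CFU/mL and exposed to compound (water/DMSO 50/50) at 37 °C for about 5 h, to OD 0.2–0.4. OD-normalized pellets lysed in SDS/β-mercaptoethanol at 95–100 °C, then proteinase K 1 h at 55 °C. LPS resolved by 16% SDS-PAGE and silver stained.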

Escherichia coli [6] = experiment: Antimicrobial activity against tolC-deficient Escherichia coli K1 measured after overnight incubation by serial dilution method in presence of erythromycin; assay type: functional
Escherichia coli [7] = experiment: Antimicrobial activity against wild type Escherichia coli K1 after overnight incubation by checkerboard assay; assay type: functional
Outline: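 Checkerboard against E. coli K1 (018:K1:H7) wild type. Early to log phase preculture suspended in ca-MHB to a final inoculum of 5 × 10^5 CFU/mL. Combined serial dilutions of kanamycin, the unvectorized inhibitor or bis(3-aminopropyl)amine with erythromycin, in 2% DMSO. Incubated overnight at 35 °C; MIC of each combination read by visual inspection.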

Escherichia coli [8] = experiment: Antimicrobial activity against wild type Escherichia coli K1 assessed as inhibition of LPS biosynthesis at 30 ug/ml after 5 hrs by SDS-PAGE analysis; assay type: functional, organism-based; outline: as §1

Compound: O=C(NCCOc1ccc2sc(CNc3nncc(-c4c(Cl)cccc4Cl)n3)nc2c1)[C@@H]1CSC(c2ccccc2O)=N1
- MIC (Escherichia coli [1]): > 32 µg/mL
- MIC (Escherichia coli [2]): > 32 µg/mL
- pIC50 [3]: 6.18
- MIC (Escherichia coli [4]): > 32 µg/mL

Compound: O=C(O)COc1ccc2sc(CNc3nncc(-c4c(Cl)cccc4Cl)n3)nc2c1
- MIC (Escherichia coli [2]): > 64 µg/mL
- pIC50 [3]: 7.72

Compound: Cc1cc(NCCN(C)C)cc(C)c1-c1cnnc(NCc2nc3cc(OCCN)ccc3s2)n1
- MIC (Escherichia coli [2]): > 64 µg/mL
- pIC50 [3]: 5.85
- inhibition (Escherichia coli [5]): inactive
- MIC (Escherichia coli [6]): > 64 µg/mL

Compound: Cn1nc(O)c(=O)nc1SCCOc1ccc2sc(CNc3nncc(-c4c(Cl)cccc4Cl)n3)nc2c1
- MIC (Escherichia coli [1]): 1 µg/mL
- MIC (Escherichia coli [2]): > 64 µg/mL
- pIC50 [3]: 7.60
- MIC (Escherichia coli [4]): 2 µg/mL

Compound: O=C(COc1ccc2sc(CNc3nncc(-c4c(Cl)cccc4Cl)n3)nc2c1)NO
- MIC (Escherichia coli [1]): 1 µg/mL
- MIC (Escherichia coli [2]): > 64 µg/mL
- pIC50 [3]: 9.00
- MIC (Escherichia coli [4]): 2 µg/mL

Compound: CC[C@H]1OC(=O)[C@H](C)[C@@H](O[C@H]2C[C@@](C)(OC)[C@@H](O)[C@H](C)O2)[C@H](C)[C@@H](O[C@@H]2O[C@H](C)C[C@H](N(C)C)[C@H]2O)[C@](C)(O)C[C@@H](C)C(=O)[C@H](C)[C@@H](O)[C@]1(C)O [ERYTHROMYCIN]
- MIC (Escherichia coli [7]): 16 µg/mL

Compound: NCCCN(CCCN)C(=O)COc1ccc2sc(CNc3nncc(-c4c(Cl)cccc4Cl)n3)nc2c1
- MIC (Escherichia coli [2]): 8 µg/mL
- pIC50 [3]: 6.29
- inhibition (Escherichia coli [5]): inactive
- MIC (Escherichia coli [6]): 4 µg/mL

Compound: Cc1cc(NC(=O)CN(C)C)cc(C)c1-c1cnnc(NCc2nc3cc(O)ccc3s2)n1
- MIC (Escherichia coli [2]): > 64 µg/mL
- pIC50 [3]: 6.06
- MIC (Escherichia coli [4]): 16 µg/mL

Compound: NCCCN(CCCN)CCOc1ccc2sc(CNc3nncc(-c4c(Cl)cccc4Cl)n3)nc2c1
- MIC (Escherichia coli [2]): 4 µg/mL
- pIC50 [3]: 6.20
- inhibition (Escherichia coli [5]): inactive
- MIC (Escherichia coli [6]): 2 µg/mL

Compound: CN1CCN(CCOc2ccc3sc(CNc4nncc(-c5c(Cl)cccc5Cl)n4)nc3c2)CC1
- MIC (Escherichia coli [2]): > 64 µg/mL
- pIC50 [3]: 6.96
- inhibition (Escherichia coli [5]): inactive
- MIC (Escherichia coli [6]): 32 µg/mL

Compound: COc1ccc2sc(CNc3nncc(-c4c(C)cc(NCCN(C)C)cc4C)n3)nc2c1
- MIC (Escherichia coli [2]): > 64 µg/mL
- pIC50 [3]: 7.09
- MIC (Escherichia coli [4]): 32 µg/mL

Compound: CCN1CCN(C(=O)NCCOc2ccc3sc(CNc4nncc(-c5c(C)cccc5O)n4)nc3c2)C(=O)C1=O
- MIC (Escherichia coli [1]): 8 µg/mL
- MIC (Escherichia coli [2]): > 32 µg/mL
- pIC50 [3]: 6.28
- MIC (Escherichia coli [4]): > 32 µg/mL

Compound: NC[C@H]1O[C@H](O[C@H]2[C@H](O)[C@@H](O[C@H]3O[C@H](CO)[C@@H](O)[C@H](N)[C@H]3O)[C@H](N)C[C@@H]2N)[C@H](O)[C@@H](O)[C@@H]1O [KANAMYCIN]
- MIC (Escherichia coli [7]): 8 µg/mL

Compound: CN(C)CC(CN(C)C)NC(=O)COc1ccc2sc(CNc3nncc(-c4c(Cl)cccc4Cl)n3)nc2c1
- MIC (Escherichia coli [2]): > 64 µg/mL
- pIC50 [3]: 6.38
- inhibition (Escherichia coli [5]): inactive
- MIC (Escherichia coli [6]): 32 µg/mL

Compound: NC[C@H]1O[C@H](O[C@H]2[C@H](O)[C@@H](O[C@H]3O[C@H](Cn4cc(CNC(=O)COc5ccc6sc(CNc7nncc(-c8c(Cl)cccc8Cl)n7)nc6c5)nn4)[C@@H](O)[C@H](N)[C@H]3O)[C@H](N)C[C@@H]2N)[C@H](O)[C@@H](O)[C@@H]1O
- MIC (Escherichia coli [2]): 8 µg/mL
- pIC50 [3]: 7.01
- inhibition (Escherichia coli [8]): inactive
- MIC (Escherichia coli [4]): 4 µg/mL
- MIC (Escherichia coli [6]): 2 µg/mL

Compound: NCCNCCNC(=O)COc1ccc2sc(CNc3nncc(-c4c(Cl)cccc4Cl)n3)nc2c1
- MIC (Escherichia coli [2]): 32 µg/mL
- pIC50 [3]: 6.96
- inhibition (Escherichia coli [5]): inactive
- MIC (Escherichia coli [6]): 8 µg/mL

Compound: O=C(COc1ccc2sc(CNc3nncc(-c4c(Cl)cccc4Cl)n3)nc2c1)OCc1cc(=O)c(O)cn1O
- MIC (Escherichia coli [1]): 32 µg/mL
- MIC (Escherichia coli [2]): > 64 µg/mL
- pIC50 [3]: 7.52
- MIC (Escherichia coli [4]): > 64 µg/mL

Compound: O=S(=O)(NCCOc1ccc2sc(CNc3nncc(-c4c(Cl)cccc4Cl)n3)nc2c1)c1ccc(O)c(O)c1
- MIC (Escherichia coli [1]): 2 µg/mL
- MIC (Escherichia coli [2]): > 64 µg/mL
- pIC50 [3]: 7.48
- MIC (Escherichia coli [4]): 4 µg/mL

Compound: CS(=O)(=O)NC(=O)COc1ccc2sc(CNc3nncc(-c4c(Cl)cccc4Cl)n3)nc2c1
- MIC (Escherichia coli [1]): 16 µg/mL
- MIC (Escherichia coli [2]): > 64 µg/mL
- pIC50 [3]: 7.80
- MIC (Escherichia coli [4]): 16 µg/mL

Compound: Cc1cc(NCCN(C)C)cc(C)c1-c1cnnc(NCc2nc3cc(O)ccc3s2)n1
- MIC (Escherichia coli [2]): > 64 µg/mL
- pIC50 [3]: 6.11
- MIC (Escherichia coli [4]): 16 µg/mL

Compound: O=C(NCCOc1ccc2sc(CNc3nncc(-c4c(Cl)cccc4Cl)n3)nc2c1)c1cc(=O)c(O)co1
- MIC (Escherichia coli [1]): 2 µg/mL
- MIC (Escherichia coli [2]): > 64 µg/mL
- pIC50 [3]: 7.15
- MIC (Escherichia coli [4]): > 64 µg/mL

Compound: O=C(COc1ccc2sc(CNc3nncc(-c4c(Cl)cccc4Cl)n3)nc2c1)NCCO
- MIC (Escherichia coli [2]): > 64 µg/mL
- pIC50 [3]: 7.26
- inhibition (Escherichia coli [5]): Active

Compound: NCCN(CCN)CCNC(=O)COc1ccc2sc(CNc3nncc(-c4c(Cl)cccc4Cl)n3)nc2c1
- MIC (Escherichia coli [2]): 8 µg/mL
- pIC50 [3]: 6.24
- inhibition (Escherichia coli [5]): inactive
- MIC (Escherichia coli [6]): 4 µg/mL

Compound: COc1ccc2sc(CNc3nncc(-c4c(C)cccc4O)n3)nc2c1
- pIC50 [3]: 7.16
